These compounds were tested against T1, Thymidine kinase, cytosolic (Cricetulus griseus, UniProt P09768) (assay: Competitive inhibition of thymidine kinase in BHK21 (C13) cells using thymidine as substrate assessed as formation of TMP by Lineweaver-Burk plot analysis).
T1 sequence (P09768 whole entry): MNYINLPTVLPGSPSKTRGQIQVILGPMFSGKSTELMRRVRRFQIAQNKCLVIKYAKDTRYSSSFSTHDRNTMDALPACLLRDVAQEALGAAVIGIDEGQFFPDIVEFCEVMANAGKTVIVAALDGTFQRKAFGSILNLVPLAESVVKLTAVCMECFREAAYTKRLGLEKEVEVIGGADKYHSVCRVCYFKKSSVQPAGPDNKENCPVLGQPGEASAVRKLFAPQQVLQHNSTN
Summary of the method: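 BHK21(C13) cells sonicated in 0.05 M NaCl; 100000g supernatant stored in 50% glycerol at 4 °C. Assay in Tris-HCl 0.05 M pH 8.0, ATP 5 mM, MgCl2 2.5 mM, [14C]thymidine at four or more levels from 3.6 to 18 μM, two inhibitor levels plus a no-inhibitor control, duplicates, 10 min at 37 °C. [14C]TMP captured on DEAE-cellulose disks and counted by scintillation; Ki taken from Lineweaver-Burk plots.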

SMILES	Ki [µM]
Nc1cn([C@H]2C[C@H](O)[C@@H](CO)O2)c(=O)[nH]c1=O	450
NCc1cn([C@H]2C[C@H](O)[C@@H](CO)O2)c(=O)[nH]c1=O	1700
CCCCCCN(C[C@H]1O[C@@H](n2cc(C)c(=O)[nH]c2=O)C[C@@H]1O)C(C)=O	4400
CC(=O)N(C)CCN(C)C[C@H]1O[C@@H](n2cc(C)c(=O)[nH]c2=O)C[C@@H]1O	900
Cc1cn([C@H]2C[C@H](O)[C@@H](CSCCO)O2)c(=O)[nH]c1=O	800
Cc1cn([C@H]2C[C@H](O)[C@@H](CSCCC(=O)O)O2)c(=O)[nH]c1=O	500
Cc1cn([C@H]2C[C@H](O)[C@@H](CSCCCC(=O)O)O2)c(=O)[nH]c1=O	1200
CC(=O)N[C@H]1C[C@H](n2cc(C)c(=O)[nH]c2=O)O[C@@H]1CO	2500
CC(=O)NC[C@H]1O[C@@H](n2cc(C)c(=O)[nH]c2=O)C[C@@H]1O [N-[(2R,5R)-3-Hydroxy-5-(5-methyl-2,4-dioxo-3,4-dihydro-2H-pyrimidin-1-yl)-tetrahydro-furan-2-ylmethyl]-acetamide]	6500

These reach a lower Ki. Values come first.

Ki [µM]	SMILES
220	N#Cc1cn([C@H]2C[C@H](O)[C@@H](CO)O2)c(=O)[nH]c1=O
72	CCCCCn1c(=O)c(C)cn([C@H]2C[C@H](O)[C@@H](CO)O2)c1=O
270	CC(=O)NCC(O)[C@H]1O[C@@H](n2cc(C)c(=O)[nH]c2=O)C[C@@H]1O (stereo partly drawn)
160	CCC(=O)NCC(O)[C@H]1O[C@@H](n2cc(C)c(=O)[nH]c2=O)C[C@@H]1O (stereo partly drawn)
190	CCNC[C@H]1O[C@@H](n2cc(C)c(=O)[nH]c2=O)C[C@@H]1O
270	CCCCNC[C@H]1O[C@@H](n2cc(C)c(=O)[nH]c2=O)C[C@@H]1O
180	CCCCCCNC[C@H]1O[C@@H](n2cc(C)c(=O)[nH]c2=O)C[C@@H]1O
250	CC(=O)NCCNC[C@H]1O[C@@H](n2cc(C)c(=O)[nH]c2=O)C[C@@H]1O
12	CCS[C@H]1C[C@H](n2cc(C)c(=O)[nH]c2=O)O[C@@H]1CO
